Compounds with a hit are over-represented: about 1.1% of the library has one in this group of screens.
Thrombin inh = inhibitors of human thrombin | P00734 | alpha-thrombin, Boc-VPR-AMC fluorogenic substrate cleavage | inhibition, % at 5 µM | 220,000 compounds, 0.26% hits | AID 1046;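 active means inhibition at or above 40%; inactive means inhibition below 40%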;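 further: 0% = enzyme with no compound and 100% = wells without enzyme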
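Test system: human alpha-thrombin; medium: pH 7.5 Tris-saline with Tween 20; times: reaction at room temperature; signal: AMC fluorescence at 355 nm excitation and 460 nm emission; also added: Boc-VPR-AMC substrate, 15 µM final; dosing: one concentration per compound, 5 µM, with 0.2% DMSO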
KLK5 inh = blocks human kallikrein 5 protease activity; recombinant hK5, fluorogenic AMC substrate cleavage; inhibition, % at 5 µM; AID 873; Q9Y337; 210,000 compounds, 0.59% hits;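 active means inhibition of 40% or more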;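 further: 0% = enzyme controls without compound and 100% = no-enzyme blanks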
FXIIa inh = inhibitors of human coagulation factor XIIa | P00748 | purified FXIIa, Boc-QGR-AMC fluorogenic substrate, 2 h | inhibition, % at 5 µM | 220,000 compounds, 0.3% hits | AID 800; in the data active means inhibition above about 40%;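 further: 0% = enzyme with no compound and 100% = blank without enzyme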
Target sequence (P00748 20-372 limits assumed): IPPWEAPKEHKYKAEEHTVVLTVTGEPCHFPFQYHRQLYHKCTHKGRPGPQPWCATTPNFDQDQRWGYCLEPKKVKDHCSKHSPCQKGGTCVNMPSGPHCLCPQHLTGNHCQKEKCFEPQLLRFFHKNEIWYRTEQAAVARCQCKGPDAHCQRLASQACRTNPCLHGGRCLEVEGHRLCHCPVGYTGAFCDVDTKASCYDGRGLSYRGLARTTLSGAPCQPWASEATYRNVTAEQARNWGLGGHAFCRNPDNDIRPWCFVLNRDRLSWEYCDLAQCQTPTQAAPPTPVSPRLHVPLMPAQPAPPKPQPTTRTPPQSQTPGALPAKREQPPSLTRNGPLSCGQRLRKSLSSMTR
Target sequence (P00748 373-615 limits assumed): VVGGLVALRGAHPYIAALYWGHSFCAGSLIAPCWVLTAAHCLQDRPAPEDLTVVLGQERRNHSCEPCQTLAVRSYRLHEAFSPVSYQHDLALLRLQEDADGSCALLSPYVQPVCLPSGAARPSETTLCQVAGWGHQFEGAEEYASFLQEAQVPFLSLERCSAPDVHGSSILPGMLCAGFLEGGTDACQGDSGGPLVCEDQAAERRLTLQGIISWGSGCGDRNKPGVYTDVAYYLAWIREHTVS
Tb hexokinase = T. brucei hexokinase 1 inhibition | recombinant TbHK1, G6PDH-coupled NADH A340 | inhibition, % at 10 µM | 220,000 compounds, 0.11% hits;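 active means inhibition of 50% or more in the single-dose primary screen; inactive means inhibition below 50%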
FXIa inh 1536 = inhibitors of human coagulation factor XIa; purified FXIa, Boc-Glu-Ala-Arg-AMC fluorogenic substrate; inhibition, % at 5 µM; 220,000 compounds, 0.14% hits; AID 798;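 active means inhibition of at least 40%; inactive means inhibition below 40%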;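 further: fluorescence of freed AMC excited at 355 nm; 0% = enzyme without compound and 100% = no enzyme blank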
Starred values were filed as active, the others as inactive; x = no result shown.

SMILES	Thrombin inh	KLK5 inh	FXIIa inh	Tb hexokinase	FXIa inh 1536
O=C(Cn1c(=S)[nH]c2ccccc2c1=O)NCCc1ccccc1	2	1	8	-1	-6
CN(C)CCCNc1ncnc2c1cnn2-c1ccccc1	-8	-12	7	0	-2
CSc1ccc(CN2C(=O)NC3(CCCCC3)C2=O)cc1	-2	5	9	1	5
Cc1ccc(C(=O)Nc2ccc(Cl)cn2)cc1S(=O)(=O)N1CCOCC1	19	41*	23	7	2
Cc1ccc(NC(=O)c2ccc(C(C)(C)C)cc2)cc1-n1cnnn1	0	-7	8	-1	-1
CCCCN1C(=O)/C(=C/C=C2\Oc3ccccc3N2CC)SC1=S	-2	4	8	-4	1
COc1ccc(-c2cc(C(F)(F)F)c(C#N)c(SCC(=O)O)n2)cc1OC	9	48*	18	-26	35
Cc1cc(C)cc(NC(=O)C2CCCN(S(=O)(=O)c3cnc[nH]3)C2)c1 (centres undefined)	-4	-14	24	5	21
CN(C(=S)NC(=O)c1ccc(Br)o1)c1ccccc1	-1	-16	10	-11	8
Cc1ccc(CSC2=NCCN2C(=O)c2ccco2)cc1	-5	41*	1	-7	-10
O=C(Nc1ccccc1C(=O)N1CCOCC1)C1CC(=O)N(C2CCCC2)C1 (centres undefined)	3	-10	17	2	0
COc1ccc(-c2nc3ccccc3n2Cc2ccccc2)cc1	-5	-5	10	1	-2
Nn1c(SCC(=O)N2CCc3ccccc3C2)nnc1-c1cccs1	17	52*	20	-6	19
COc1cc(NC(=O)c2cc3nc(C4CC4)cc(C(F)(F)F)n3n2)c(OC)cc1Cl	0	4	46*	-10	12
O=[N+]([O-])c1cc(Cl)ccc1-c1nc(-c2ccccc2)no1	34	75*	40	37	12
COC(=O)c1c(C)oc(C)c(C(=O)OC)c1=O	17	74*	21	-7	11
COC(=O)c1cccc(NC(=O)NC(=O)c2ccc(Cl)cc2)c1	12	70*	24	11	11
COc1cccc(C(=O)NC2CCN(CC(=O)Nc3cccc(C)c3C)CC2)c1	-12	1	8	-6	2
COCC(=O)n1nc(-c2ccccc2)nc1NCc1ccccc1	91*	4	5	-4	2
Cc1ccc(CSc2nnc(-c3ccncc3)n2CC2CCCO2)cc1 (centres undefined)	19	81*	26	-4	9
COc1ccc(NC(=S)NNC(=O)CNc2ccc(Cl)cc2)cc1	0	-4	11	6	-2
CC(C)c1ccc(NC(=O)C2CCCN(S(=O)(=O)c3cnc[nH]3)C2)cc1 (centres undefined)	8	62*	-1	1	-2
O=C1c2ccccc2C(=O)N1CCN1CCCCC1	31	51*	25	-1	1
O=C(NCCSc1ccccc1)c1ccccc1	0	89*	0	1	-6
CC(=O)c1ccc(S(=O)(=O)Nc2ccc(-c3cn4c(n3)SCC4)cc2)cc1	42*	4	5	-6	0
SMILES	Thrombin inh	KLK5 inh	FXIIa inh	Tb hexokinase	FXIa inh 1536
Nc1nc(-c2ccc(Cl)cc2)nn1C(=O)c1cccs1	0	-5	-2	-4	0
CC(Sc1nncn1C)C(=O)NCc1ccc2c(c1)OCO2 (centres undefined)	77*	27	28	4	32
CCOC(=O)C1CCCN(C(=O)COc2ccc(S(=O)(=O)N(CC)c3ccccc3)cc2)C1 (centres undefined)	-3	1	10	4	3
Cc1cccc(C)c1OCC(O)CN (centres undefined)	19	52*	6	-9	11
O=C(c1ccc(N2CCCCC2)c([N+](=O)[O-])c1)N(c1ccccn1)c1ccccn1	43*	3	9	-6	1
CCN(CC)c1ccc(/C=N/NS(=O)(=O)c2cccc([N+](=O)[O-])c2)cc1	-14	-10	52*	-10	28
COc1ccc(CN(C)C(=S)Nc2ccc(Cl)cc2)cc1	-1	30	42*	9	27
O=C(c1cccnc1)n1nc(-c2ccco2)nc1NCc1cccs1	97*	0	8	3	2

Compound activity (PubChem)
